What was measured:
[1] = test system: U2OS; assay: Multiplex assay against U2OS; type: toxicity, cell-based; conditions: human
Outline: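 Live cells carried four stains from seeding: Hoechst33342, BioTracker Green Microtubule Cytoskeleton Dye, MitoTracker Red and Annexin V Alexa Fluor 680. They were imaged on a CQ1 microscope at 37°C and 5% CO2 after compound addition. Using CellPathfinder machine-learning gating, cells were split into Hoechst high-intensity objects or normal cells, normal cells into healthy, pyknosed or fragmented nuclei, and pyknosed cells into mitotic or apoptotic; tubulin, mitochondrial-mass and membrane-permeability phenotypes are per cents of healthy-nucleus cells.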

[2] = test system: HEK-293T; assay: Incucyte cell viability with HEK293T; type: toxicity, cell-based; conditions: human, 10 µM, compound concentration 10 uM; note: filed as whole numbers so only -1 and 0 and 1 occur
[3] = 12 h, 1 µM, compound concentration 1 uM, replicate 1
[4] = 12 h, 1 µM, compound concentration 1 uM, replicate 2
[5] = 12 h, 10 µM, compound concentration 10 uM, replicate 1
[6] = 12 h, 10 µM, compound concentration 10 uM, replicate 2
[7] = 24 h, 1 µM, compound concentration 1 uM, replicate 1
[8] = 24 h, 1 µM, compound concentration 1 uM, replicate 2
[9] = 24 h, 10 µM, compound concentration 10 uM, replicate 1
[10] = 24 h, 10 µM, compound concentration 10 uM, replicate 2

Structure (SMILES): CC[C@H](Nc1ncnc2[nH]cnc12)c1nc2cccc(F)c2c(=O)n1-c1ccccc1 [IDELALISIB]
- Population Apoptotic (%) [1, 3]: 46%
- Population Fragmented Nuclei (%) [1, 3]: 1%
- Population Healthy Nuclei (%) [1, 3]: 88%
- Population Hoechst High Intensity Objects (%) [1, 3]: 3%
- Population Membrane Permeable-Phenotype (%) [1, 3]: 47%
- Population Mitochondria Different-Phenotype (%) [1, 3]: 10%
- Population Mitotic Cells (%) [1, 3]: 53%
- Population Normal (%) [1, 3]: 96%
- Population Pyknosed Nuclei (%) [1, 3]: 9%
- Population Tubulin-Different-Phenotype (%) [1, 3]: 34%
- Total Cell Count [1, 3]: 162
- Population Apoptotic (%) [1, 4]: 14%
- Population Fragmented Nuclei (%) [1, 4]: 10%
- Population Healthy Nuclei (%) [1, 4]: 84%
- Population Hoechst High Intensity Objects (%) [1, 4]: 9%
- Population Membrane Permeable-Phenotype (%) [1, 4]: 45%
- Population Mitochondria Different-Phenotype (%) [1, 4]: 8%
- Population Mitotic Cells (%) [1, 4]: 85%
- Population Normal (%) [1, 4]: 90%
- Population Pyknosed Nuclei (%) [1, 4]: 5%
- Population Tubulin-Different-Phenotype (%) [1, 4]: 27%
- Total Cell Count [1, 4]: 132
- Population Apoptotic (%) [1, 5]: 0%
- Population Fragmented Nuclei (%) [1, 5]: 5%
- Population Healthy Nuclei (%) [1, 5]: 86%
- Population Hoechst High Intensity Objects (%) [1, 5]: 11%
- Population Membrane Permeable-Phenotype (%) [1, 5]: 4%
- Population Mitochondria Different-Phenotype (%) [1, 5]: 18%
- Population Mitotic Cells (%) [1, 5]: 100%
- Population Normal (%) [1, 5]: 88%
- Population Pyknosed Nuclei (%) [1, 5]: 7%
- Population Tubulin-Different-Phenotype (%) [1, 5]: 90%
- Total Cell Count [1, 5]: 180
- Population Fragmented Nuclei (%) [1, 6]: 8%
- Population Healthy Nuclei (%) [1, 6]: 88%
- Population Hoechst High Intensity Objects (%) [1, 6]: 16%
- Population Mitochondria Different-Phenotype (%) [1, 6]: 28%
- Population Normal (%) [1, 6]: 83%
- Population Pyknosed Nuclei (%) [1, 6]: 2%
- Population Tubulin-Different-Phenotype (%) [1, 6]: 15%
- Total Cell Count [1, 6]: 130
- Population Apoptotic (%) [1, 7]: 45%
- Population Fragmented Nuclei (%) [1, 7]: 3%
- Population Healthy Nuclei (%) [1, 7]: 85%
- Population Hoechst High Intensity Objects (%) [1, 7]: 3%
- Population Membrane Permeable-Phenotype (%) [1, 7]: 28%
- Population Mitochondria Different-Phenotype (%) [1, 7]: 9%
- Population Mitotic Cells (%) [1, 7]: 54%
- Population Normal (%) [1, 7]: 96%
- Population Pyknosed Nuclei (%) [1, 7]: 10%
- Population Tubulin-Different-Phenotype (%) [1, 7]: 17%
- Total Cell Count [1, 7]: 210
- Population Apoptotic (%) [1, 8]: 42%
- Population Fragmented Nuclei (%) [1, 8]: 9%
- Population Healthy Nuclei (%) [1, 8]: 77%
- Population Hoechst High Intensity Objects (%) [1, 8]: 5%
- Population Membrane Permeable-Phenotype (%) [1, 8]: 32%
- Population Mitochondria Different-Phenotype (%) [1, 8]: 15%
- Population Mitotic Cells (%) [1, 8]: 57%
- Population Normal (%) [1, 8]: 94%
- Population Pyknosed Nuclei (%) [1, 8]: 13%
- Population Tubulin-Different-Phenotype (%) [1, 8]: 15%
- Total Cell Count [1, 8]: 148
- Population Apoptotic (%) [1, 9]: 33%
- Population Fragmented Nuclei (%) [1, 9]: 3%
- Population Healthy Nuclei (%) [1, 9]: 93%
- Population Hoechst High Intensity Objects (%) [1, 9]: 11%
- Population Membrane Permeable-Phenotype (%) [1, 9]: 2%
- Population Mitochondria Different-Phenotype (%) [1, 9]: 19%
- Population Mitotic Cells (%) [1, 9]: 66%
- Population Normal (%) [1, 9]: 88%
- Population Pyknosed Nuclei (%) [1, 9]: 2%
- Population Tubulin-Different-Phenotype (%) [1, 9]: 94%
- Total Cell Count [1, 9]: 244
- Population Apoptotic (%) [1, 10]: 40%
- Population Fragmented Nuclei (%) [1, 10]: 9%
- Population Healthy Nuclei (%) [1, 10]: 82%
- Population Hoechst High Intensity Objects (%) [1, 10]: 8%
- Population Membrane Permeable-Phenotype (%) [1, 10]: 8%
- Population Mitochondria Different-Phenotype (%) [1, 10]: 30%
- Population Mitotic Cells (%) [1, 10]: 60%
- Population Normal (%) [1, 10]: 91%
- Population Pyknosed Nuclei (%) [1, 10]: 7%
- Population Tubulin-Different-Phenotype (%) [1, 10]: 21%
- Total Cell Count [1, 10]: 146
- Growth Rate ([2]; 6 h, replicate number 1, timepoint 6 hours): 0
- Growth Rate ([2]; 12 h, replicate number 1, timepoint 12 hours): 0
- Growth Rate ([2]; 18 h, replicate number 1, timepoint 18 hours): 0
- Growth Rate ([2]; 24 h, replicate number 1, timepoint 24 hours): 0

Reference: ChEMBL document CHEMBL4689842, “EUbOPEN Chemogenomics Library wave 1” (2021)
